Results collected from several papers.
Compare with care: the assays were run in different laboratories.
PIK3CA: Phosphatidylinositol 4,5-bisphosphate 3-kinase catalytic subunit alpha isoform (PIK3CA, Homo sapiens, UniProt P42336)
KDR: Vascular endothelial growth factor receptor 2 (KDR, Homo sapiens, UniProt P35968)
NOX5: NADPH oxidase 5 (NOX5, Homo sapiens, UniProt Q96PH1)
Histone acetyltransferase KAT6B: Histone acetyltransferase KAT6B (Homo sapiens, UniProt Q8WYB5)
DNA polymerase catalytic subunit: DNA polymerase catalytic subunit (Human cytomegalovirus, UniProt P08546)
PIK3CB: Phosphatidylinositol 4,5-bisphosphate 3-kinase catalytic subunit beta isoform (PIK3CB, Homo sapiens, UniProt P42338)

| Compound | target | assay | conditions | IC50 |
| --- | --- | --- | --- | --- |
| Cc1nc(Nc2ccc3c(c2)/C(=C/c2ccccc2Cl)C(=O)N3)c2ccccc2n1 | PIK3CA | enzyme activity, inhibitor, ADP detection | – | 27.7 nM |
| O=C(O)Cc1csc(NC(=O)c2cc3ccccc3[nH]2)n1 | KDR | enzyme activity, inhibitor, ELISA | – | 1210 nM |
| Cc1nc(Nc2ccc3c(c2)/C(=C/c2ccccc2C)C(=O)N3)c2ccccc2n1 | PIK3CA | enzyme activity, inhibitor, ADP detection | – | 45.5 nM |
| CCCc1c(-c2ccccc2)nn(-c2ccccn2)c1O | NOX5 | enzyme activity, inhibitor | – | 2200 nM |
| CCOc1cccc(-c2cccc(Cl)c2)c1S(=O)(=O)NC(=O)c1cc2c(C)cc(OC)cc2o1 | Histone acetyltransferase KAT6B | enzyme activity, inhibitor, TR-FRET | – | 25 nM |
| O=c1oc(-c2ccco2)nc2ccccc12 | Cathepsin G (CTSG, Homo sapiens, UniProt P08311) | enzyme activity, inhibitor, absorbance | pH 7.4 | 840 nM |
| COc1cc(C)c2cc(C(=O)NS(=O)(=O)c3ccc(C)cc3-c3ccccc3)oc2c1 | Histone acetyltransferase KAT6B | enzyme activity, inhibitor, TR-FRET | – | 41 nM |
| Cc1coc2c1C(=O)C(=O)c1c-2ccc2c1CCCC2(C)C | NOX5 | enzyme activity, inhibitor | – | 1900 nM |
| Cc1nc(Nc2ccc3c(c2)CC(=O)N3)c2ccccc2n1 | PIK3CA | enzyme activity, inhibitor, ADP detection | – | 56 nM |
| CNCCN1CCN(c2cnc3c(cc(C(=O)NCc4ccc(Cl)cc4)c(=O)n3CC(=O)N3CC(C)(F)C3)n2)C1=O | DNA polymerase catalytic subunit | enzyme activity, inhibitor | – | 571 nM |
| N#Cc1ccc(COC[C@H]2O[C@@H](n3c(NCc4ccc(Cl)c(Cl)c4)nc4c(N)ncnc43)[C@H](O)[C@@H]2O)cc1 | Transient receptor potential cation channel subfamily M member 7 (Trpm7, Mus musculus, UniProt Q923J1, F924W) | calcium signal | – | 5580 nM |
| O=C(Nc1ccccc1)Nc1ccc(Oc2nnc(-c3ccc(Cl)cc3)c3ccccc23)cc1 | KDR | cell-free assay, inhibitor | – | 195 nM |
| COc1cc2ncnc(Nc3ccc4c(c3)/C(=C/c3ccccc3)C(=O)N4C)c2cc1OC | PIK3CB | enzyme activity, inhibitor, ADP detection | – | 506 nM |
| COc1cc(C)c2cc(C(=O)NS(=O)(=O)c3ccc(C)cc3)oc2c1 | Histone acetyltransferase KAT6B | enzyme activity, inhibitor, TR-FRET | – | 262 nM |
| Cc1nc(Nc2ccc3c(c2)C(C)(C)C(=O)N3C)c2ccccc2n1 | PIK3CB | enzyme activity, inhibitor, ADP detection | – | 182 nM |
| COc1cc(C)c2cc(C(=O)NS(=O)(=O)c3ccccc3OC)oc2c1 | Histone acetyltransferase KAT6B | enzyme activity, inhibitor, TR-FRET | – | 68 nM |
| Cc1nc(N(Cc2ccccc2)c2ccc3c(c2)/C(=C/c2ccccc2)C(=O)N3Cc2ccccc2)c2ccccc2n1 (mixture of isomers) | PIK3CA | enzyme activity, inhibitor, ADP detection | – | 9.11 nM |
| COc1cnc2c(cc(C(=O)NCc3ccc(Cl)cc3)c(=O)n2CC(=O)N2CC(C)(F)C2)n1 | DNA polymerase catalytic subunit | enzyme activity, inhibitor | – | 954 nM |
